In brackets after ≈: the same amount, converted by molar mass. Bridge positions count the residues as written; N and C are the ends. Square brackets hold non-standard residues; d marks the D form. Peptide text beside a SMILES is read from it. * marks the point of attachment. Heptanoyl(6-Me) = CC(C)CCCCC(=O)*; Dab = NCC[C@H](N)C(=O)O
Assays:
Mus musculus [1] = test: Nephrotoxicity in ICR mouse assessed as pale tubular casts at 2.5 mg/kg, iv bid for 7 days measured after 2 hrs post last dose by hematoxylin and eosin staining based assay; type: toxicity, organism-based; conditions: in vivo
Summary of the method: (§1)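 ICR mice, 18-22 g, 4 weeks old, n=8 per group (4 male, 4 female); component in saline (0.25 mg/mL, kept at 4 °C) given iv at 2.5 mg/kg twice daily, 8 h apart, for 7 days. Kidneys taken 2 h after last dose, formalin-fixed, paraffin-embedded, sectioned, H&E stained and examined by light microscopy; saline controls included.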

Mus musculus [2] = test: Nephrotoxicity in ICR mouse assessed as tubular dilation at 2.5 mg/kg, iv bid for 7 days measured after 2 hrs post last dose by hematoxylin and eosin staining based assay; type: toxicity, organism-based; conditions: in vivo; summary of the method: as §1
Klebsiella pneumoniae [3] = test: Antibacterial activity against extended-spectrum beta-lactamase producing Klebsiella pneumoniae 700603 after 18 hrs by agar dilution method; type: functional; conditions: Klebsiella pneumoniae, 700603, 18 h
Summary of the method: (§2)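 Serial two-fold agar dilution per CLSI; bacteria cultured in Mueller-Hinton broth, inoculum about 10^4 cfu/spot; final concentrations 0.03-128 µg/mL; plates incubated 35 °C for 18 h. MIC = lowest concentration preventing visible growth; representative of at least two independent experiments, a third run when the two disagreed.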

Escherichia coli [4] = test: Antibacterial activity against Escherichia coli ATCC 25922 after 18 hrs by agar dilution method; type: functional; conditions: ATCC 25922, 18 h; summary of the method: as §2
Mus musculus [5] = test: Nephrotoxicity in ICR mouse assessed as induction of prominent nuclei at 2.5 mg/kg, iv bid for 7 days measured after 2 hrs post last dose by hematoxylin and eosin staining based assay; type: toxicity, organism-based; conditions: in vivo; summary of the method: as §1
[6] = Acute toxicity in iv dosed ICR mouse assessed as survival measured daily for 7 days; type: organism-based; conditions: in vivo
Summary of the method: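 ICR mice, 18 to 22 g, 4 weeks old, 10 per group (5 male, 5 female). Four to five intravenous dose groups per compound. Survival recorded daily for 7 days. LD50 (dose per kg body weight lethal to 50%) calculated by the Bliss method. LD50 values compared by one-way ANOVA.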

Acinetobacter baumannii = test: Antibacterial activity against Acinetobacter baumannii ATCC 19606 after 18 hrs by agar dilution method; type: functional; conditions: ATCC 19606 = CIP 70.34 = JCM 6841, 18 h; summary of the method: as §2
Klebsiella pneumoniae [7] = test: Antibacterial activity against NDM-1 producing Klebsiella pneumoniae ATCC BAA-2146 after 18 hrs by agar dilution method; type: functional; conditions: ATCC BAA-2146, 18 h; summary of the method: as §2
Pseudomonas aeruginosa = test: Antibacterial activity against Pseudomonas aeruginosa ATCC 27853 after 18 hrs by agar dilution method; type: functional; conditions: ATCC 27853, 18 h; summary of the method: as §2
Escherichia coli [8] = test: Antibacterial activity against extended-spectrum beta-lactamase producing Escherichia coli isolate 14-11 after 18 hrs by agar dilution method; type: functional; conditions: isolate 14-11, 18 h; summary of the method: as §2
[9] = (§3) Cytotoxicity against African green monkey Vero cells after 72 hrs by MTT assay; type: cell-based; conditions: chlorocebus sabaeus, Vero cells
Summary of the method: (§4)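 Vero cells seeded at 2x10^3 cells/well, incubated 24 h at 37 °C, 5% CO2, then exposed to compound 72 h; MTT added for 2 h, medium removed, formazan dissolved in DMSO, absorbance read at 570 nm. Viability relative to untreated cells (100%); CC50 as mean ± SD of three independent experiments, each in triplicate.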

Vero = test: as §3; type: cell-based; conditions: chlorocebus sabaeus, vero, 72 h; summary of the method: as §4

Compound	Activity (Mus musculus [1])	Activity (Mus musculus [2])	MIC (Klebsiella pneumoniae [3]) [µg/mL]	MIC (Escherichia coli [4]) [µg/mL]	Activity (Mus musculus [5])	LD50 at 168 h [6] [mg/kg]	MIC (Acinetobacter baumannii) [µg/mL]	MIC (Klebsiella pneumoniae [7]) [µg/mL]	MIC (Pseudomonas aeruginosa) [µg/mL]	MIC (Escherichia coli [8]) [µg/mL]	CC50 at 72 h [9] [µg/mL]	CC50 (Vero) [µg/mL]
CC(C)CCCCC(=O)N[C@@H](CCN)C(=O)N[C@H](C(=O)N[C@@H](CCN)C(=O)N[C@H]1CCNC(=O)[C@H]([C@@H](C)O)NC(=O)[C@H](CCN)NC(=O)[C@H](CCN)NC(=O)[C@H](CC(C)C)NC(=O)[C@@H](Cc2ccccc2)NC(=O)[C@H](CCN)NC1=O)[C@@H](C)O [POLYMYXIN B2] ({Heptanoyl(6-Me)}-[Dab]T[Dab][Dab][Dab][dF]L[Dab][Dab]T; lactam 4-C)	Toxic	Toxic	1 (≈ 0.841 µM)	0.5 (≈ 0.42 µM)	Toxic	12.6	0.5 (≈ 0.42 µM)	1 (≈ 0.841 µM)	2 (≈ 1.68 µM)	0.5 (≈ 0.42 µM)	159 (≈ 134 µM)	–
CC(C)CCCCC(=O)N[C@@H](CCN)C(=O)N[C@H](C(=O)N[C@@H](CCN)C(=O)N[C@H]1CCNC(=O)[C@H]([C@@H](C)O)NC(=O)[C@H](CCN)NC(=O)[C@H](CCN)NC(=O)[C@H](CC(C)C)NC(=O)[C@@H](CC(C)C)NC(=O)[C@H](CCN)NC1=O)[C@@H](C)O [COLISTIN B] ({Heptanoyl(6-Me)}-[Dab]T[Dab][Dab][Dab][dL]L[Dab][Dab]T; lactam 4-C)	Non-Toxic	Non-Toxic	1 (≈ 0.865 µM)	0.5 (≈ 0.433 µM)	Non-Toxic	11.3	0.5 (≈ 0.433 µM)	1 (≈ 0.865 µM)	2 (≈ 1.73 µM)	0.5 (≈ 0.433 µM)	244 (≈ 211 µM)	–
COLISTIN	–	–	–	–	–	–	–	–	–	–	–	95
CC(C)CCCCC(=O)N[C@@H](CCN)C(=O)N[C@H](C(=O)N[C@H](CO)C(=O)N[C@H]1CCNC(=O)[C@H]([C@@H](C)O)NC(=O)[C@H](CCN)NC(=O)[C@H](CCN)NC(=O)[C@H]([C@@H](C)O)NC(=O)[C@@H](Cc2ccccc2)NC(=O)[C@H](CCN)NC1=O)[C@@H](C)O ({Heptanoyl(6-Me)}-[Dab]T[dS][Dab][Dab][dF]T[Dab][Dab]T; lactam 4-C)	Non-Toxic	Non-Toxic	0.5 (≈ 0.429 µM)	0.25 (≈ 0.215 µM)	Non-Toxic	17	0.25 (≈ 0.215 µM)	0.5 (≈ 0.429 µM)	2 (≈ 1.72 µM)	0.25 (≈ 0.215 µM)	> 500	–
CC(C)CCCCC(=O)N[C@@H](CCN)C(=O)N[C@H](C(=O)N[C@H](CO)C(=O)N[C@H]1CCNC(=O)[C@H]([C@@H](C)O)NC(=O)[C@H](CCN)NC(=O)[C@H](CCN)NC(=O)[C@H]([C@@H](C)O)NC(=O)[C@@H](CC(C)C)NC(=O)[C@H](CCN)NC1=O)[C@@H](C)O ({Heptanoyl(6-Me)}-[Dab]T[dS][Dab][Dab][dL]T[Dab][Dab]T; lactam 4-C)	Toxic	Toxic	0.5 (≈ 0.442 µM)	0.25 (≈ 0.221 µM)	Toxic	20.5	0.12 (≈ 0.106 µM)	0.5 (≈ 0.442 µM)	4 (≈ 3.54 µM)	0.12 (≈ 0.106 µM)	318 (≈ 281 µM)	–
CC(C)CCCCC(=O)N[C@@H](CCN)C(=O)N[C@H](C(=O)N[C@@H](CCN)C(=O)N[C@H]1CCNC(=O)[C@H]([C@@H](C)O)NC(=O)[C@H](CCN)NC(=O)[C@H](CCN)NC(=O)[C@H](C(C)C)NC(=O)[C@@H](CC(C)C)NC(=O)[C@H](CCN)NC1=O)[C@@H](C)O ({Heptanoyl(6-Me)}-[Dab]T[Dab][Dab][Dab][dL]V[Dab][Dab]T; lactam 4-C)	–	–	0.5 (≈ 0.438 µM)	0.5 (≈ 0.438 µM)	–	13.2	1 (≈ 0.876 µM)	0.5 (≈ 0.438 µM)	2 (≈ 1.75 µM)	0.25 (≈ 0.219 µM)	225 (≈ 197 µM)	–
CC(C)CCCCC(=O)N[C@@H](CCN)C(=O)N[C@H](C(=O)N[C@@H](CCN)C(=O)N[C@H]1CCNC(=O)[C@H]([C@@H](C)O)NC(=O)[C@H](CCN)NC(=O)[C@H](CCN)NC(=O)[C@H]([C@@H](C)O)NC(=O)[C@@H](CC(C)C)NC(=O)[C@H](CCN)NC1=O)[C@@H](C)O	Non-Toxic	Non-Toxic	0.5 (≈ 0.437 µM)	0.5 (≈ 0.437 µM)	Non-Toxic	13	1 (≈ 0.875 µM)	0.5 (≈ 0.437 µM)	0.5 (≈ 0.437 µM)	0.25 (≈ 0.219 µM)	276 (≈ 241 µM)	–
CC[C@H](C)[C@@H]1NC(=O)[C@@H](CC(C)C)NC(=O)[C@H](CCN)NC(=O)[C@@H](NC(=O)[C@H](CCN)NC(=O)[C@@H](NC(=O)[C@H](CCN)NC(=O)CCCCC(C)C)[C@@H](C)O)CCNC(=O)[C@H]([C@@H](C)O)NC(=O)[C@H](CCN)NC(=O)[C@H](CCN)NC1=O	–	–	0.5 (≈ 0.433 µM)	1 (≈ 0.865 µM)	–	12.9	1 (≈ 0.865 µM)	1 (≈ 0.865 µM)	2 (≈ 1.73 µM)	0.5 (≈ 0.433 µM)	199 (≈ 172 µM)	–

Reference: ChEMBL document CHEMBL4118103, “Synthesis and Bioactivity Investigation of the Individual Components of Cyclic Lipopeptide Antibiotics” (J Med Chem, 2018)
